DDE Tn7 FP inh = inhibitors of Tn7 peptide binding to human fibrin DD(E) | P02675 | FP displacement of FITC-Tn7 peptide from fibrin DD(E); 0% = median of compound wells per plate | inhibition, % at 8.3 µM | 0.13% of 370,000 active | AID 720508;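 active = inhibition above the mean of compounds falling within the control limits plus 3 SD of them, cut at about 14% in these data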;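 note: 0% = plate median of compound wells and 100% = 10 µM Aha-Tn7 peptide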
Target sequence (P02675 whole entry, looked up): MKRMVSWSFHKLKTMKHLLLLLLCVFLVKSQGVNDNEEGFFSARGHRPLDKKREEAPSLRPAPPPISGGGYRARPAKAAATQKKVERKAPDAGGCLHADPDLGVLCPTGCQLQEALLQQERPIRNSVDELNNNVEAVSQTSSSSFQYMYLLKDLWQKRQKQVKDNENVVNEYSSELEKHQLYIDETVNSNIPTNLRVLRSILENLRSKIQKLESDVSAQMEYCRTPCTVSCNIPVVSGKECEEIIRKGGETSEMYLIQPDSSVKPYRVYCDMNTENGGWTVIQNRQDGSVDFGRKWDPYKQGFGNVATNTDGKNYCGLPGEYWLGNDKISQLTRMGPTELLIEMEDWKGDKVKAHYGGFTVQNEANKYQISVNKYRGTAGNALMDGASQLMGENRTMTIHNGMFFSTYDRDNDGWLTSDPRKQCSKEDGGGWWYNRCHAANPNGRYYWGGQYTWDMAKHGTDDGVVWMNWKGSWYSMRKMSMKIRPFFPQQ
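Measure: % inhibition scaled between sample-field median and high-control FP; Test system: human fibrin DD(E); Quantity: 2 µM final DD(E) protein; Doses: one dose, 8.3 µM nominal; Schedule: compound with protein 10 min, then 3 h after probe, room temperature; Detection: fluorescence polarization; Medium: Tris buffer with calcium and detergent, pH 7.8.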
Insulin prom up = MIN6 insulin promoter up-regulation; MIN6 insulin promoter-GFP reporter, high-content imaging; active compounds read high; z-score at 5 µM; 0.3% of 190,000 active; AID 1625;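 active = z-score above 3 at 5 µM with at least 500 cells counted in the well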
GRK2 aptamer HTS = human GRK2 inhibition via aptamer displacement; P25098; bead flow cytometry, FAM-aptamer displacement from GRK2; inhibition of aptamer binding, % at 10 µM; 0.59% of 330,000 active; AID 488847;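 active = inhibition of aptamer binding above 40%, roughly 3 SD of noise, on plates passing a quality check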;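 note: median bead fluorescence of bound FAM aptamer so fluorescent compounds give negative values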
Tn6 DDE FP = disrupts Tn6 cyclic peptide binding to fibrin D-Dimer-E complex; P02675; Fibrin DD(E) TRITC-Tn6 fluorescence polarization displacement; inhibition, % at 8.3 µM; 0.21% of 370,000 active; AID 720509;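 active = inhibition above a per-campaign cutoff: mean of compounds within control limits plus 3 SD, cut at about 15% in these data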;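 note: 0% = median of all compound wells on the plate and 100% = blocking peptide control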
ABCB1 block = human ABCB1 inhibition, ABCG2 as counter-screen. 0.067% of 190,000 active. inhibition, % at 6.6 µM. P08183. CCRF-Adr cells, JC-1 efflux, flow cytometry. AID 1326; in the data active = inhibition above about 40%;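 note: 0% = vehicle and 100% = reference inhibitor; higher value means more JC-1 retained so stronger ABCB1 efflux block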
ABCG2 inh = inhibitors of human ABCG2 transporter, ABCB1 counter-screen | Q9UNQ0 | IgMXP3 cells, JC-1 efflux, flow cytometry | inhibition, % at 6.6 µM | 0.1% of 190,000 active | AID 1325;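 active = inhibition above 80%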;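 note: 0% = DMSO and 100% = nicardipine control wells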
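Test system: IgMXP3 cells (ABCG2) mixed with DDAO far-red-labelled CCRF-Adr cells (ABCB1). Reagent: JC-1 transporter substrate. Compound dosing: single test compound dose, 6.6 µM final. Times: 10 min compound exposure, 25 °C. Detection: flow cytometry of retained JC-1 fluorescence. Read-out basis: efflux inhibition in percent versus controls. Controls: nicardipine and DMSO wells.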
GRK2 inh confirm = confirmation of human GRK2 inhibitors displacing RNA aptamer | AID 504451 | aptamer displacement, % at 10 µM | 4% of 2,000 active | bead-bound GRK2, FAM-aptamer displacement, flow cytometry | shares compounds with GRK2 aptamer HTS;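 active = aptamer displacement above 40%, near three times the noise of non-fluorescent compounds, on plates passing quality checks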;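 note: negative values mostly reflect intrinsic compound fluorescence rather than true enhancement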
Aptamer quench SP = quenches fluorescent RNA aptamer, GRK2 hit artifact | shares compounds with GRK2 aptamer HTS | Carboxyfluorescein RNA aptamer on beads, flow cytometry quenching; active compounds read low | fluorescence response (% of DMSO), % at 10 µM | 2,000 tested, under 10 active | AID 504580;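 active = compounds that quench the bead-bound fluorescent RNA probe, cutting fluorescence to under half of the solvent control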;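 note: counterscreen run without GRK2 so only probe quenching by compound is measured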
GRK2 CP2 = confirmation of human GRK2 inhibitors binding RNA aptamer site; bead-bound GRK2, FAM-aptamer displacement, flow cytometry; shares compounds with GRK2 aptamer HTS; AID 504782; inhibition of aptamer binding, % at 10 µM; 360 tested, under 10 active;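 active = inhibition of aptamer binding above 40%, about triple the noise seen with nonglowing compounds, on plates passing quality control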;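 note: negative values mostly come from compounds that fluoresce themselves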
FAM quench CP2 = quenches fluorescent RNA aptamer, GRK2 hit artifact; shares compounds with GRK2 aptamer HTS; carboxyfluorescein RNA aptamer beads, flow cytometry quenching; active compounds read low; fluorescence response vs DMSO, % at 10 µM; 360 tested, under 10 active; AID 588494;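 active = response vs DMSO under 50%, meaning signal dropped by over half, treated as fluorescence quencher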;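 note: labelled aptamer on streptavidin beads without GRK2 as a quench counter-screen; 100% = bead fluorescence of DMSO wells and lower means quenching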
Numbers without * were called inactive. The list is not random: actives were taken first. Their share in the collection is about 0.99%.

Results for CSc1nc(C)c(C(=O)C[n+]2ccccc2)cc1C#N ?
DDE Tn7 FP inh: -2; Insulin prom up: -0.29; GRK2 aptamer HTS: 94*; Tn6 DDE FP: 5; GRK2 inh confirm: 1; Aptamer quench SP: 104

What do the screens show for `CCCN1CCS(=O)(=O)N(Cc2cn(Cc3ccc(OC)cc3)nn2)C(C(=O)OC)C1` (centres undefined)?
DDE Tn7 FP inh: 0; Tn6 DDE FP: -5

How did COc1ccc(S[C@]2(C(=O)N3CCOCC3)CC(=O)N(C(=O)c3ccccc3)[C@@H]2c2ccc(OC)cc2)cc1 do in these assays?
DDE Tn7 FP inh: 2; Tn6 DDE FP: -6

What do the screens show for `COc1cccc(NC(=O)Nc2c(-c3ccc(F)cc3)nc3ncccn23)c1`?
DDE Tn7 FP inh: 3; Tn6 DDE FP: 0

What do the screens show for `CCCN1CCS(=O)(=O)N(Cc2cn(Cc3ccccc3)nn2)C(C(=O)OC)C1` (centres undefined)?
DDE Tn7 FP inh: 3; Tn6 DDE FP: 4

How did O=C(OCC#CCSc1nnc(-c2cccc3ccccc23)o1)c1ccc(F)nc1 do in these assays?
DDE Tn7 FP inh: 4; Tn6 DDE FP: 4

What do the screens show for `O=C(O)c1ccc(/C=C2\SC(=S)N(NC(=O)c3ccccc3[N+](=O)[O-])C2=O)cc1`?
DDE Tn7 FP inh: 7; GRK2 aptamer HTS: 47*; Tn6 DDE FP: 2; GRK2 inh confirm: 1; Aptamer quench SP: 101

How did O=C1CN(C(=O)COC(=O)/C=C/c2ccco2)c2ccccc2N1 do in these assays?
DDE Tn7 FP inh: 5; Insulin prom up: 0.12; GRK2 aptamer HTS: 16; Tn6 DDE FP: 4; ABCB1 block: 1; ABCG2 inh: 7

What do the screens show for `C[C@@H]1CN([C@@H](C)CO)S(=O)(=O)c2ccc(Br)cc2O[C@@H]1CN(C)S(=O)(=O)c1ccc(F)cc1`?
DDE Tn7 FP inh: 0; Tn6 DDE FP: -1

How did CC(=O)OCC1=C(C(=O)O)N2C(=O)C(NC(=O)Cn3nc(C(F)F)c(Cl)c3C)C2SC1 (centres undefined) do in these assays?
DDE Tn7 FP inh: 4; Insulin prom up: 0.13; GRK2 aptamer HTS: 2; Tn6 DDE FP: -5; ABCB1 block: -1; ABCG2 inh: -1; GRK2 inh confirm: 3; Aptamer quench SP: 101

Results for COc1cc(S(=O)(=O)N2CCOCC2)ccc1NC(=O)COC(=O)c1ccccn1 ?
DDE Tn7 FP inh: -2; Insulin prom up: -0.2; GRK2 aptamer HTS: 0; Tn6 DDE FP: 1; ABCB1 block: 0; ABCG2 inh: 3

What do the screens show for `CC(NC(=O)COC(=O)c1c[nH]c2ccccc12)c1ccccc1` (centres undefined)?
DDE Tn7 FP inh: -2; GRK2 aptamer HTS: 31; Tn6 DDE FP: 0; GRK2 inh confirm: -1; Aptamer quench SP: 100

How did CCN(CC)CC#CCOC(c1ccccc1)c1ccccc1 do in these assays?
DDE Tn7 FP inh: -4; Insulin prom up: -0.56; GRK2 aptamer HTS: 79*; Tn6 DDE FP: 7; ABCB1 block: 1; ABCG2 inh: 12; GRK2 inh confirm: -5; Aptamer quench SP: 99

Results for COc1ccccc1Oc1coc2c(CN3CCOCC3)c(O)ccc2c1=O ?
DDE Tn7 FP inh: 2; Insulin prom up: 0.62; GRK2 aptamer HTS: 2; Tn6 DDE FP: -2

How did CS(=O)(=O)Oc1ccc2c(c1)O/C(=C\C=C\c1ccccc1)C2=O do in these assays?
DDE Tn7 FP inh: -2; Insulin prom up: -0.31; GRK2 aptamer HTS: 49*; Tn6 DDE FP: 1; GRK2 inh confirm: -5; Aptamer quench SP: 97

Results for CCOc1ccc(NC2CCCCC2NS(=O)(=O)c2ccccc2)cc1 (centres undefined) ?
DDE Tn7 FP inh: 5; GRK2 aptamer HTS: 49*; Tn6 DDE FP: 0; GRK2 inh confirm: 1; Aptamer quench SP: 94

Results for Cc1ccsc1C(=O)N1CCC(CO)(Cc2ccccc2)CC1 ?
DDE Tn7 FP inh: -3; Insulin prom up: -0.88; GRK2 aptamer HTS: 2; Tn6 DDE FP: 4; ABCB1 block: 0; ABCG2 inh: 4

How did CC(=O)NCCNc1nc2c(-c3ccccc3)nnn2c2ccccc12 do in these assays?
DDE Tn7 FP inh: -6; GRK2 aptamer HTS: 0; Tn6 DDE FP: -16

How did CN1CCN(c2ccc3c(c2)Oc2ccccc2CN(Cc2cn(Cc4ccc(F)cc4)nn2)S3(=O)=O)CC1 do in these assays?
DDE Tn7 FP inh: -9; Tn6 DDE FP: 1

What do the screens show for `CN1CCN(S(=O)(=O)c2ccc(NC(=O)C(C)(C)C)cc2)CC1`?
DDE Tn7 FP inh: -3; Insulin prom up: 0.42; GRK2 aptamer HTS: 81*; Tn6 DDE FP: 4; ABCB1 block: 1; ABCG2 inh: 5; GRK2 inh confirm: -4; Aptamer quench SP: 98

What do the screens show for `Cc1ccc(-c2nnc(SCC(=O)Nc3ccc(Oc4ccccc4)cc3)n2-c2ccc(Cl)cc2)cc1`?
DDE Tn7 FP inh: -9; Tn6 DDE FP: 1

How did Cc1ccc(-c2cc(C(=O)NN=Cc3ccc(F)cc3)[nH]n2)cc1C do in these assays?
DDE Tn7 FP inh: 1; Tn6 DDE FP: -12

Results for Cn1c(=O)c2cc(S(=O)(=O)N3CCN(c4ccccc4Cl)CC3)ccc2n(C)c1=O ?
DDE Tn7 FP inh: -3; Tn6 DDE FP: 0

Results for C(=N/n1c2ccccc2c2ccccc21)/c1ccco1 ?
DDE Tn7 FP inh: -1; Insulin prom up: 0.31; GRK2 aptamer HTS: 96*; Tn6 DDE FP: -1; ABCB1 block: 0; ABCG2 inh: 1; GRK2 inh confirm: -1; Aptamer quench SP: 101

Bioassay records (PubChem)
